ChEMBL document CHEMBL1240328, “Selective compounds define Hsp90 as a major inhibitor of apoptosis in small-cell lung cancer” (Nat Chem Biol, 2007)
Calls of active or inactive are those of the source. The rule behind the calls is not given here.

Experiments:
[1] = tested on: NCI-H526; experiment: Inhibition of HSP70-mediated antiapoptotic activity in human NCI-H526 cells assessed as induction of caspase-3 cleavage after 24 hrs by Western blot analysis; format: cell-based
Summary of the method: (§1)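 NCI-H526 cells were treated for 24 h. PARP and caspase-3 cleavage were read by western blot of lysates in Tris/NaCl/NP-40 buffer. Apaf-1 complexes were immunoprecipitated with Apaf-1 antibody, using control IgG, then blotted.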

[2] = target: Heat shock protein HSP 90-beta (Homo sapiens) (UniProt P08238); experiment: Inhibition of HSP90-mediated antiapoptotic activity in human SKBR3 cells assessed as induction of caspase-9 cleavage at 200 uM after 24 hrs by Western blot analysis; format: cell-based; details: SK-BR-3
Summary of the method: (§2)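 SKBr3 breast cancer cells at 60–70% confluence treated 24 h with compound or DMSO vehicle. Lysates in 50 mM Tris pH 7.4, 150 mM NaCl, 1% NP-40, quantified by BCA. 20–100 µg resolved by SDS-PAGE, blotted to nitrocellulose and probed for cleaved caspase-3, caspase-9 and PARP, using 1:5,000 peroxidase secondary. β-actin or PI(3)K p85 served as loading control.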

[3] = tested on: SK-BR-3; experiment: Inhibition of HSP70-mediated antiapoptotic activity in human SKBR3 cells assessed as induction of PARP cleavage after 24 hrs by Western blot analysis; format: cell-based
Summary of the method: (§3)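 SKBr3 cells were treated for 24 h. Lysates were probed by western blot for caspase-3 and PARP cleavage. Apaf-1 complexes were pulled down with Apaf-1 antibody (with control IgG) and immunoblotted.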

[4] = tested on: NCI-H526; experiment: Inhibition of HSP70-mediated antiapoptotic activity in human NCI-H526 cells assessed as release of Apaf-1 from chaperon complex after 24 hrs by Western blot analysis; format: cell-based; summary of the method: as §1
[5] = tested on: NCI-H526; experiment: Inhibition of HSP70-mediated antiapoptotic activity in human NCI-H526 cells assessed as induction of PARP cleavage after 24 hrs by Western blot analysis; format: cell-based; summary of the method: as §1
[6] = tested on: SK-BR-3; experiment: Inhibition of HSP70-mediated antiapoptotic activity in human SKBR3 cells assessed as induction of caspase-3 cleavage after 24 hrs by Western blot analysis; format: cell-based; summary of the method: as §3
[7] = tested on: SK-BR-3; experiment: Inhibition of HSP70-mediated antiapoptotic activity in human SKBR3 cells assessed as induction of cell growth arrest after 72 hrs by propidium iodide staining-based flow cytometry
[8] = target: Heat shock protein HSP 90-beta (Homo sapiens) (UniProt P08238); experiment: Inhibition of HSP90-mediated antiapoptotic activity in human MCF7 cells assessed as induction of caspase-9 cleavage at 200 uM after 24 hrs by Western blot analysis; format: cell-based
[9] = tested on: SK-BR-3; experiment: Inhibition of HSP70-mediated antiapoptotic activity in human SKBR3 cells assessed as increase in caspase-3 activity after 24 hrs by Western blot analysis; format: cell-based
[10] = target: Heat shock protein HSP 90-beta (Homo sapiens) (UniProt P08238); experiment: Inhibition of HSP90-mediated antiapoptotic activity in human MCF7 cells assessed as induction of caspase-3 cleavage at 200 uM after 24 hrs by Western blot analysis; format: cell-based
[11] = target: Heat shock protein HSP 90-beta (Homo sapiens) (UniProt P08238); experiment: Inhibition of HSP90-mediated antiapoptotic activity in human MCF7 cells assessed as induction of PARP cleavage at 200 uM after 24 hrs by Western blot analysis; format: cell-based
[12] = target: Heat shock protein HSP 90-beta (Homo sapiens) (UniProt P08238); experiment: Inhibition of HSP90-mediated antiapoptotic activity in human SKBR3 cells assessed as induction of caspase-3 cleavage at 200 uM after 24 hrs by Western blot analysis; format: cell-based; details: SK-BR-3; summary of the method: as §2
[13] = target: Heat shock protein HSP 90-beta (Homo sapiens) (UniProt P08238); experiment: Inhibition of HSP90-mediated antiapoptotic activity in human SKBR3 cells assessed as induction of PARP cleavage at 200 uM after 24 hrs by Western blot analysis; format: cell-based; details: SK-BR-3; summary of the method: as §2

Heat shock protein HSP 90-beta (Homo sapiens), sequence (P08238 whole entry): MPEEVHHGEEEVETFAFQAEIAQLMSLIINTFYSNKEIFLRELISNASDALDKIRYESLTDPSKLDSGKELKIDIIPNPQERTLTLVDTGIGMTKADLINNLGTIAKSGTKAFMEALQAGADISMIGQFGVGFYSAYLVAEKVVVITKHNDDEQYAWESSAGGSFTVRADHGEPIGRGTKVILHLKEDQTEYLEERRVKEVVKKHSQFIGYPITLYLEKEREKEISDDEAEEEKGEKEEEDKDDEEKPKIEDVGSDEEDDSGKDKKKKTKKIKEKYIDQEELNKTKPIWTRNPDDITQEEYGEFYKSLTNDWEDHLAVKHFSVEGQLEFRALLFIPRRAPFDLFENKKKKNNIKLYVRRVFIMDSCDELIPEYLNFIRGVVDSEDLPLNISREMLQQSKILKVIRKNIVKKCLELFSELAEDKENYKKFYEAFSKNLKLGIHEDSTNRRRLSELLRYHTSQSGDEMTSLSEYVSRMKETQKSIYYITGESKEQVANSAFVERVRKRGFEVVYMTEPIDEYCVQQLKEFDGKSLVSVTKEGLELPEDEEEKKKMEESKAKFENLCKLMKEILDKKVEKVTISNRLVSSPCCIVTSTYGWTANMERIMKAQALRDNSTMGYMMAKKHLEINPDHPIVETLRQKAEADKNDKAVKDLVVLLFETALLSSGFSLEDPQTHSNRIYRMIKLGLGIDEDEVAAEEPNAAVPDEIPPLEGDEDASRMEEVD

O=c1c(O)c(-c2ccc(O)c(O)c2)oc2cc(O)cc(O)c12
inhibition [1]: inactive | Activity [2]: inactive | inhibition [3]: Active | inhibition [4]: inactive | inhibition [5]: inactive | inhibition [6]: Active | inhibition [7]: Active | Activity [8]: inactive | inhibition [9]: Active | Activity [10]: inactive | Activity [11]: inactive | Activity [12]: inactive | Activity [13]: inactive
